Data as given in ChEMBL document CHEMBL1275473, “Activities of ceftobiprole, linezolid, vancomycin, and daptomycin against community-associated and hospital-associated methicillin-resistant Staphylococcus aureus” (2008).
≈ marks a conversion by molar mass, not a printed value.

Columns and labels:
Assay type in all cases: functional
Staphylococcus aureus [1] = experiment: Bactericidal activity against community-acquired methicillin-resistant Staphylococcus aureus selected at MIC after 24 hrs by time kill analysis
Procedure, shortened: (§1)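 Time-kill at 0.5× or 1× MIC, alone and combined with tobramycin. Start inoculum ~10^6 CFU/ml, triplicate, sampled over 0–24 h and spiral-plated; detection limit 2 log10 CFU/ml. Bactericidal means ≥3-log10 CFU/ml reduction. Synergy means ≥2-log10 more killing at 24 h than the best single drug.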

Staphylococcus aureus [2] = experiment: Bactericidal activity against community-acquired methicillin-resistant Staphylococcus aureus selected at 0.5 times MIC after 24 hrs by time kill analysis; procedure, shortened: as §1
Staphylococcus aureus [3] = experiment: Antimicrobial activity against hospital-acquired methicillin-resistant Staphylococcus aureus by broth microdilution method
Procedure, shortened: (§2)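 Broth microdilution in duplicate per CLSI guidelines on clinical CA-/HA-MRSA isolates (100 each, Detroit Medical Center). Mueller-Hinton broth with 25 mg/liter calcium and 12.5 mg/liter magnesium; for daptomycin, 50 mg/liter calcium and 12.5 mg/liter magnesium.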

Staphylococcus aureus [4] = experiment: Bactericidal activity against community-acquired methicillin-resistant Staphylococcus aureus selected at 4 times MIC after 24 hrs by time kill analysis
Procedure, shortened: (§3)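 Time-kill in triplicate on four randomly selected isolates per group. Start inoculum ~10^6 CFU/ml, drug at 4× MIC; serum arm has 50% human serum. Sampled over 0–24 h, diluted in cold 0.9% NaCl, spiral-plated; detection limit 2 log10 CFU/ml. Bactericidal means ≥3-log10 reduction. T99.9 by linear regression or visual inspection.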

Staphylococcus aureus [5] = experiment: Antimicrobial activity against community-acquired methicillin-resistant Staphylococcus aureus by broth microdilution method; procedure, shortened: as §2
Staphylococcus aureus [6] = experiment: Bactericidal activity against hospital-acquired methicillin-resistant Staphylococcus aureus selected at 0.5 times MIC after 24 hrs by time kill analysis; procedure, shortened: as §1
Staphylococcus aureus [7] = experiment: Bactericidal activity against hospital-acquired methicillin-resistant Staphylococcus aureus selected at MIC after 24 hrs by time kill analysis; procedure, shortened: as §1
Staphylococcus aureus [8] = experiment: Bactericidal activity against community-acquired methicillin-resistant Staphylococcus aureus by broth microdilution method; conditions: for MBC: Staphylococcus aureus
Procedure, shortened: (§4)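 MBC read after CLSI broth microdilution in duplicate. Mueller-Hinton broth with 25 mg/liter calcium and 12.5 mg/liter magnesium; for daptomycin, 50 mg/liter calcium. 5-μl aliquots from clear wells were plated onto tryptic soy agar.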

Staphylococcus aureus [9] = experiment: Bactericidal activity against hospital-acquired methicillin-resistant Staphylococcus aureus selected at 4 times MIC after 24 hrs by time kill analysis; procedure, shortened: as §3
Staphylococcus aureus [10] = experiment: Bactericidal activity against hospital-acquired methicillin-resistant Staphylococcus aureus by broth microdilution method; conditions: for MBC: Staphylococcus aureus; procedure, shortened: as §4
Staphylococcus aureus [11] = experiment: Bactericidal activity against community-acquired methicillin-resistant Staphylococcus aureus by broth microdilution method in presence of 50% human serum
Procedure, shortened: (§5)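 MBC with 50% human serum on 10 CA-MRSA and 10 HA-MRSA isolates. Mueller-Hinton broth with 50 mg/liter calcium and 12.5 mg/liter magnesium. Aliquots from clear wells were plated onto tryptic soy agar.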

Staphylococcus aureus [12] = experiment: Bactericidal activity against community-acquired methicillin-resistant Staphylococcus aureus selected at 4 times MIC after 24 hrs by time kill analysis in presence of 50% human serum; procedure, shortened: as §3
Staphylococcus aureus [13] = experiment: Bactericidal activity against hospital-acquired methicillin-resistant Staphylococcus aureus selected at 4 times MIC after 24 hrs by time kill analysis in presence of 50% human serum; procedure, shortened: as §3
Staphylococcus aureus [14] = experiment: Antimicrobial activity against community-acquired methicillin-resistant Staphylococcus aureus by broth microdilution method in presence of 50% human serum
Procedure, shortened: (§6)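 Broth microdilution per CLSI, in duplicate, with 50% human serum added. Mueller-Hinton broth with 50 mg/liter calcium and 12.5 mg/liter magnesium. Run on 20 randomly chosen isolates, 10 CA-MRSA and 10 HA-MRSA.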

Staphylococcus aureus [15] = experiment: Bactericidal activity against hospital-acquired methicillin-resistant Staphylococcus aureus by broth microdilution method in presence of 50% human serum; procedure, shortened: as §5
Staphylococcus aureus [16] = experiment: Antimicrobial activity against hospital-acquired methicillin-resistant Staphylococcus aureus by broth microdilution method in presence of 50% human serum; procedure, shortened: as §6

Nc1nc(/C(=N/O)C(=O)N[C@@H]2C(=O)N3C(C(=O)O)=C(/C=C4\CCN([C@@H]5CCNC5)C4=O)CS[C@H]23)ns1 [CEFTOBIPROLE]
T99.9% (Staphylococcus aureus [1]): 8.6 h | T99.9% (Staphylococcus aureus [2]): 14.2 h | MIC50 (Staphylococcus aureus [3]): 1 µg/mL (≈ 1.87 µM) | MIC90 (Staphylococcus aureus [3]): 2 µg/mL (≈ 3.74 µM) | T99.9% (Staphylococcus aureus [4]): 8 h | MIC50 (Staphylococcus aureus [5]): 1 µg/mL (≈ 1.87 µM) | MIC90 (Staphylococcus aureus [5]): 2 µg/mL (≈ 3.74 µM) | T99.9% (Staphylococcus aureus [6]): 14.2 h | T99.9% (Staphylococcus aureus [7]): 8.6 h | MBC50 (Staphylococcus aureus [8]): 2 µg/mL (≈ 3.74 µM) | MBC90 (Staphylococcus aureus [8]): 4 µg/mL (≈ 7.48 µM) | MBC (Staphylococcus aureus [8]): 0.5 µg/mL (≈ 0.935 µM) | T99.9% (Staphylococcus aureus [9]): 11.8 h | MBC50 (Staphylococcus aureus [10]): 2 µg/mL (≈ 3.74 µM) | MBC90 (Staphylococcus aureus [10]): 4 µg/mL (≈ 7.48 µM) | MBC (Staphylococcus aureus [10]): 0.5 µg/mL (≈ 0.935 µM)

CN[C@H](CC(C)C)C(=O)N[C@H]1C(=O)N[C@@H](CC(N)=O)C(=O)N[C@H]2C(=O)N[C@H]3C(=O)N[C@H](C(=O)N[C@H](C(=O)O)c4cc(O)cc(O)c4-c4cc3ccc4O)[C@H](O)c3ccc(c(Cl)c3)Oc3cc2cc(c3O[C@@H]2O[C@H](CO)[C@@H](O)[C@H](O)[C@H]2O[C@H]2C[C@](C)(N)[C@H](O)[C@H](C)O2)Oc2ccc(cc2Cl)[C@H]1O [VANCOMYCIN]
MIC50 (Staphylococcus aureus [3]): 1 µg/mL (≈ 0.69 µM) | MIC90 (Staphylococcus aureus [3]): 2 µg/mL (≈ 1.38 µM) | T99.9% (Staphylococcus aureus [4]): 8.6 h | MIC50 (Staphylococcus aureus [5]): 1 µg/mL (≈ 0.69 µM) | MIC90 (Staphylococcus aureus [5]): 1 µg/mL (≈ 0.69 µM) | MBC50 (Staphylococcus aureus [8]): 1 µg/mL (≈ 0.69 µM) | MBC90 (Staphylococcus aureus [8]): 2 µg/mL (≈ 1.38 µM) | MBC (Staphylococcus aureus [8]): 0.5 µg/mL (≈ 0.345 µM) | T99.9% (Staphylococcus aureus [9]): 8.6 h | MBC50 (Staphylococcus aureus [10]): 1 µg/mL (≈ 0.69 µM) | MBC90 (Staphylococcus aureus [10]): 2 µg/mL (≈ 1.38 µM) | MBC (Staphylococcus aureus [10]): 0.5 µg/mL (≈ 0.345 µM)

CCCCCCCCCC(=O)N[C@@H](Cc1c[nH]c2ccccc12)C(=O)N[C@H](CC(N)=O)C(=O)N[C@@H](CC(=O)O)C(=O)N[C@@H]1C(=O)NCC(=O)N[C@@H](CCCN)C(=O)N[C@@H](CC(=O)O)C(=O)N[C@H](C)C(=O)N[C@@H](CC(=O)O)C(=O)NCC(=O)N[C@H](CO)C(=O)N[C@@H]([C@H](C)CC(=O)O)C(=O)N[C@@H](CC(=O)c2ccccc2N)C(=O)O[C@@H]1C
MBC50 (Staphylococcus aureus [11]): 1 µg/mL | MBC90 (Staphylococcus aureus [11]): 1 µg/mL | MBC (Staphylococcus aureus [11]; Staphylococcus aureus): 0.5 µg/mL | T99.9% (Staphylococcus aureus [12]): 2.2 h | MIC50 (Staphylococcus aureus [3]): 0.25 µg/mL (≈ 0.154 µM) | MIC90 (Staphylococcus aureus [3]): 0.5 µg/mL (≈ 0.309 µM) | T99.9% (Staphylococcus aureus [13]): 2.1 h | T99.9% (Staphylococcus aureus [4]): 1.6 h | MIC50 (Staphylococcus aureus [14]): 1 µg/mL | MIC90 (Staphylococcus aureus [14]): 1 µg/mL | MBC50 (Staphylococcus aureus [15]): 1 µg/mL | MBC90 (Staphylococcus aureus [15]): 1 µg/mL | MBC (Staphylococcus aureus [15]; Staphylococcus aureus): 0.5 µg/mL | MIC50 (Staphylococcus aureus [5]): 0.25 µg/mL (≈ 0.154 µM) | MIC90 (Staphylococcus aureus [5]): 0.5 µg/mL (≈ 0.309 µM) | MBC50 (Staphylococcus aureus [8]): 0.25 µg/mL (≈ 0.154 µM) | MBC90 (Staphylococcus aureus [8]): 0.5 µg/mL (≈ 0.309 µM) | MBC (Staphylococcus aureus [8]): 0.125 µg/mL (≈ 0.0771 µM) | T99.9% (Staphylococcus aureus [9]): 1.6 h | MBC50 (Staphylococcus aureus [10]): 0.25 µg/mL (≈ 0.154 µM) | MBC90 (Staphylococcus aureus [10]): 1 µg/mL (≈ 0.617 µM) | MBC (Staphylococcus aureus [10]): 0.125 µg/mL (≈ 0.0771 µM) | MIC50 (Staphylococcus aureus [16]): 0.5 µg/mL | MIC90 (Staphylococcus aureus [16]): 1 µg/mL

CC(=O)NC[C@H]1CN(c2ccc(N3CCOCC3)c(F)c2)C(=O)O1 [LINEZOLID]
MIC50 (Staphylococcus aureus [3]): 2 µg/mL (≈ 5.93 µM) | MIC90 (Staphylococcus aureus [3]): 4 µg/mL (≈ 11.9 µM) | MIC50 (Staphylococcus aureus [5]): 2 µg/mL (≈ 5.93 µM) | MIC90 (Staphylococcus aureus [5]): 4 µg/mL (≈ 11.9 µM) | MBC50 (Staphylococcus aureus [8]): 8 µg/mL (≈ 23.7 µM) | MBC90 (Staphylococcus aureus [8]): 32 µg/mL (≈ 94.9 µM) | MBC (Staphylococcus aureus [8]): 2 µg/mL (≈ 5.93 µM) | MBC50 (Staphylococcus aureus [10]): 16 µg/mL (≈ 47.4 µM) | MBC90 (Staphylococcus aureus [10]): 64 µg/mL (≈ 190 µM) | MBC (Staphylococcus aureus [10]): 1 µg/mL (≈ 2.96 µM)
